For assay [1], the species on record is Rattus norvegicus. As to the kind of experiment: Inhibition of [14C]-L-NMMA (1 umol/L) binding to dimethylarginine dimethylaminohydrolase of rat kidney homogenate at 1 mM. The method, boiled down:
(§1)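 Rat kidney homogenized in PBS with PMSF 1 mM and leupeptin, pepstatin, chymostatin (5 µg/mL each), then spun; high-speed supernatant used as enzyme source (both DDAH isoforms). [14C]L-NMMA 1 µmol/L added, 1 h at 37 °C; stopped with neutral-pH Dowex resin binding unmetabolized L-NMMA. [14C]citrulline counted by scintillation. Screening at 1 mM or 100 µM; IC50 determined for actives.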

The nature of assay [2]: Inhibition of [14C]-L-NMMA (1 umol/L) binding to dimethylarginine dimethylaminohydrolase of rat kidney homogenate. The essentials: as §1
Assay [3] is filed under the species Rattus norvegicus. As to the kind of experiment: Inhibition of [14C]-L-NMMA (1 umol/L) binding to dimethylarginine dimethylaminohydrolase of rat kidney homogenate 100 uM. The essentials: as §1

Consider `CC(C)OCC/N=C(\N)NCC[C@H](N)C(=O)O`, for which the inhibition in the assay listed under Rattus norvegicus [1] is 97%. The compound also came in with a half-maximal inhibitory concentration (IC50) in assay [2] of 301 µM.
With `CN(C)C(=N)NCC[C@H](N)C(=O)O`, the inhibition in the assay listed under Rattus norvegicus [1] was determined as 85%. Besides, in assay [2], the IC50 came out at 325 µM.
`COCC/N=C(\N)NCC[C@H](N)C(=O)O`: the inhibition in the assay filed under Rattus norvegicus [1] was found to be 90%. The concentration for half-maximal inhibition (IC50) in assay [2] turned out to be 189 µM.
Turning to `CCCOC(=O)[C@@H](N)CC/N=C(\N)NCCOC`, the inhibition in the assay filed under Rattus norvegicus [3] was 64%. This compound also displayed an IC50 in assay [2] of 111 µM.
`C/N=C(\N)NCC[C@H](N)C(=O)O` yielded an inhibition in the assay filed under Rattus norvegicus [1] of 48%. This compound also displayed an IC50 in assay [2] of 1510 µM.
On to `N/C(=N\CC[C@H](N)C(=O)O)N1CCCCC1`, for which the inhibition in the assay filed under Rattus norvegicus [1] turned out to be 74%. Besides, in assay [2], the IC50 worked out at 264 µM.
The like results for `CC/N=C(\N)NCC[C@H](N)C(=O)O` were, in that order, 100% and 300 µM.
Regarding `COCCN/C(N)=N/CC[C@H](N)C(=O)OC(C)C`, the inhibition in the assay listed under Rattus norvegicus [3] worked out at 30%. Further, in assay [2], the IC50 came out at 189 µM.
In turn, `COCC/N=C(/N)NCCC[C@H](N)C(=O)OC` gave an inhibition in the assay filed under Rattus norvegicus [3] of 83%. Further, the IC50 in assay [2] was 20 µM.
For `COCCNC(=N)NCCC[C@H](N)C(=O)O`, the inhibition in the assay listed under Rattus norvegicus [3] is 100%. This compound also came in with an IC50 in assay [2] of 22 µM.

The values above are taken from ChEMBL document CHEMBL1145158, “Selective substrate-based inhibitors of mammalian dimethylarginine dimethylaminohydrolase” (J Med Chem, 2005).
